≈ marks a conversion by molar mass, not a printed value.
Columns and labels:
Assay type in all cases: functional
MRC5 [1] = test: Cytotoxicity against human MRC5 cells assessed as growth inhibition at 10^-5 M after 72 hrs by MTS assay relative to control; details: MRC5, 72 h, read-out: GI
Method in brief: (§1)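 Cells from ATCC; HCT-116 grown in RPMI 1640 and MRC5 in DMEM, each with 10% FCS and 1% glutamine, 37 °C, 5% CO2. Seeded at 2.5 × 10^3 cells/well, cultured 24 h, then exposed to compounds at 1 and 10 μM final for 72 h. MTS read-out, absorbance 490 nm; percent index from treated/control OD490 × 100, three experiments.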

Mammaliicoccus sciuri = test: Antibacterial activity against Staphylococcus sciuri N993 after 18 hrs by agar dilution method; details: N993, 18 h
Method in brief: (§2)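 Agar-dilution MIC against Gram-positive strains. Compounds in DMSO, geometric dilutions giving final 100−0.75 mg/L in Mueller Hinton agar. Strains grown 18 h at 37 °C in trypticase soy broth, diluted in sterile water, spotted by Steers inoculator (about 1000 UFC/spot). Plates incubated 18 h at 37 °C; DMSO blank; ofloxacin positive control. MIC = lowest concentration with no visible growth.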

Enterococcus faecalis [2] = test: Antibacterial activity against Enterococcus faecalis N518 after 18 hrs by agar dilution method; details: N518, 18 h; method in brief: as §2
Enterococcus faecalis [3] = test: Antibacterial activity against Enterococcus faecalis CIP 103214 after 18 hrs by agar dilution method; details: CIP 103214, 18 h; method in brief: as §2
Bacillus spizizenii = test: Antibacterial activity against Bacillus subtilis ATCC 6633 after 18 hrs by agar dilution method; details: ATCC 6633, 18 h; method in brief: as §2
Staphylococcus aureus [4] = test: Antibacterial activity against Staphylococcus aureus ATCC 25923 after 18 hrs by agar dilution method; details: ATCC 25923, 18 h; method in brief: as §2
Enterococcus durans = test: Antibacterial activity against Enterococcus durans CIP 104999 after 18 hrs by agar dilution method; details: CIP 104999, 18 h; method in brief: as §2
Enterococcus faecium [5] = test: Antibacterial activity against Enterococcus faecium N733 after 18 hrs by agar dilution method; details: N733, 18 h; method in brief: as §2
Staphylococcus aureus [6] = test: Antibacterial activity against Staphylococcus aureus CIP 53156 after 18 hrs by agar dilution method; details: CIP 53156, 18 h; method in brief: as §2
Enterococcus faecium [7] = test: Antibacterial activity against Enterococcus faecium N490 after 18 hrs by agar dilution method; details: N490, 18 h; method in brief: as §2
[8] = tested on: Staphylococcus haemolyticus; test: Antibacterial activity against Staphylococcus haemolyticus CIP 8156 after 18 hrs by agar dilution method; details: CIP 8156, 18 h; method in brief: as §2
Enterococcus faecalis [9] = test: Antibacterial activity against Enterococcus faecalis CIP 104676 after 18 hrs by agar dilution method; details: CIP 104676, 18 h; method in brief: as §2
[10] = tested on: Staphylococcus saprophyticus; test: Antibacterial activity against Staphylococcus saprophyticus E260 after 18 hrs by agar dilution method; details: E260, 18 h; method in brief: as §2
Streptococcus agalactiae = test: Antibacterial activity against Streptococcus agalactiae CIP 103227 after 18 hrs by agar dilution method; details: ATCC 13813, 18 h; method in brief: as §2
Enterococcus faecium [11] = test: Antibacterial activity against Enterococcus faecium CIP 103014 after 18 hrs by agar dilution method; details: CIP 103014, 18 h; method in brief: as §2
[12] = tested on: Enterococcus casseliflavus; test: Antibacterial activity against Enterococcus casseliflavus CIP 103018 after 18 hrs by agar dilution method; details: CIP 103018, 18 h; method in brief: as §2
[13] = tested on: Staphylococcus intermedius; test: Antibacterial activity against Staphylococcus intermedius N987 after 18 hrs by agar dilution method; details: N987, 18 h; method in brief: as §2
Enterococcus faecalis [14] = test: Antibacterial activity against Enterococcus faecalis N520 after 18 hrs by agar dilution method; details: N520, 18 h; method in brief: as §2
Listeria monocytogenes [15] = test: Antibacterial activity against Listeria monocytogenes N836 after 18 hrs by agar dilution method; details: N836, 18 h; method in brief: as §2
Bacillus cereus [16] = test: Antibacterial activity against Bacillus cereus N258 after 18 hrs by agar dilution method; details: N258, 18 h; method in brief: as §2
Staphylococcus aureus [17] = test: Antibacterial activity against Staphylococcus aureus CIP 5710 after 18 hrs by agar dilution method; details: CIP 5710, 18 h; method in brief: as §2
Staphylococcus aureus [18] = test: Antibacterial activity against Staphylococcus aureus CRBIP 2121 after 18 hrs by agar dilution method; details: CRBIP 2121, 18 h; method in brief: as §2
Corynebacterium striatum = test: Antibacterial activity against Corynebacterium striatum N840 after 18 hrs by agar dilution method; details: N840, 18 h; method in brief: as §2
Bacillus cereus [19] = test: Antibacterial activity against Bacillus cereus CIP 6624 after 18 hrs by agar dilution method; details: CIP 6624, 18 h; method in brief: as §2
Enterococcus gallinarum [20] = test: Antibacterial activity against Enterococcus gallinarum N492 after 18 hrs by agar dilution method; details: N492, 18 h; method in brief: as §2
Staphylococcus aureus [21] = test: Antibacterial activity against Staphylococcus aureus CIP 53154 after 18 hrs by agar dilution method; details: CIP 53154, 18 h; method in brief: as §2
MRC5 [22] = test: Cytotoxicity against human MRC5 cells assessed as growth inhibition at 10^-6 M after 72 hrs by MTS assay relative to control; details: MRC5, 72 h, read-out: GI; method in brief: as §1
Enterococcus faecalis [23] = test: Antibacterial activity against Enterococcus faecalis N491 after 18 hrs by agar dilution method; details: N491, 18 h; method in brief: as §2
Bacillus cereus [24] = test: Antibacterial activity against Bacillus cereus N190 after 18 hrs by agar dilution method; details: N190, 18 h; method in brief: as §2
Listeria monocytogenes [25] = test: Antibacterial activity against Listeria monocytogenes CIP 103575 after 18 hrs by agar dilution method; details: CIP 103575, 18 h; method in brief: as §2
Enterococcus avium = test: Antibacterial activity against Enterococcus avium CIP 104053 after 18 hrs by agar dilution method; details: CIP 104053, 18 h; method in brief: as §2
Staphylococcus aureus [26] = test: Antibacterial activity against Staphylococcus aureus CIP 7625 after 18 hrs by agar dilution method; details: CIP 7625, 18 h; method in brief: as §2
[27] = tested on: Staphylococcus lugdunensis; test: Antibacterial activity against Staphylococcus lugdunensis ATCC 43809 after 18 hrs by agar dilution method; details: ATCC 43809, 18 h; method in brief: as §2
[28] = tested on: Staphylococcus saprophyticus; test: Antibacterial activity against Staphylococcus saprophyticus CIP 76125 after 18 hrs by agar dilution method; details: CIP 76125, 18 h; method in brief: as §2
Enterococcus hirae = test: Antibacterial activity against Enterococcus hirae CIP 5855 after 18 hrs by agar dilution method; details: CIP 5855, 18 h; method in brief: as §2
Enterococcus gallinarum [29] = test: Antibacterial activity against Enterococcus gallinarum CIP 105985 after 18 hrs by agar dilution method; details: CIP 105985, 18 h; method in brief: as §2
Staphylococcus aureus [30] = test: Antibacterial activity against Staphylococcus aureus CIP 483 after 18 hrs by agar dilution method; details: CIP 483, 18 h; method in brief: as §2
Listeria monocytogenes [31] = test: Antibacterial activity against Listeria monocytogenes N783 after 18 hrs by agar dilution method; details: N783, 18 h; method in brief: as §2
Listeria monocytogenes [32] = test: Antibacterial activity against Listeria monocytogenes N851 after 18 hrs by agar dilution method; details: N851, 18 h; method in brief: as §2
Enterococcus faecium [33] = test: Antibacterial activity against Enterococcus faecium N823 after 18 hrs by agar dilution method; details: N823, 18 h; method in brief: as §2
Listeria innocua = test: Antibacterial activity against Listeria innocua E044 after 18 hrs by agar dilution method; details: E044, 18 h; method in brief: as §2
Bacillus cereus [34] = test: Antibacterial activity against Bacillus cereus N349 after 18 hrs by agar dilution method; details: N349, 18 h; method in brief: as §2
[35] = tested on: Staphylococcus epidermidis; test: Antibacterial activity against Staphylococcus epidermidis CIP 53124 after 18 hrs by agar dilution method; details: CIP 53124, 18 h; method in brief: as §2
Staphylococcus aureus [36] = test: Antibacterial activity against Staphylococcus aureus ATCC 9144 oxford after 18 hrs by agar dilution method; method in brief: as §2
HCT-116 [37] = test: Cytotoxicity against human HCT116 cells assessed as growth inhibition at 10^-6 M after 72 hrs by MTS assay relative to control; details: HCT-116, 72 h, read-out: GI; method in brief: as §1
Enterococcus faecium [38] = test: Antibacterial activity against Enterococcus faecium CIP 107387 after 18 hrs by agar dilution method; details: CIP 107387, 18 h; method in brief: as §2
[39] = tested on: Enterococcus casseliflavus; test: Antibacterial activity against Enterococcus casseliflavus N487 after 18 hrs by agar dilution method; details: N487, 18 h; method in brief: as §2
Enterococcus gallinarum [40] = test: Antibacterial activity against Enterococcus gallinarum N489 after 18 hrs by agar dilution method; details: N489, 18 h; method in brief: as §2
Enterococcus faecium [41] = test: Antibacterial activity against Enterococcus faecium N507 after 18 hrs by agar dilution method; details: N507, 18 h; method in brief: as §2
HCT-116 [42] = test: Cytotoxicity against human HCT116 cells assessed as growth inhibition at 10^-5 M after 72 hrs by MTS assay relative to control; details: HCT-116, 72 h, read-out: GI; method in brief: as §1

MIC (Mammaliicoccus sciuri): 96 µM (≈ 32.1 µg/mL)
MIC (Enterococcus faecalis [2]): > 96 µM
MIC (Enterococcus faecalis [3]): > 96 µM
MIC (Bacillus spizizenii): 12 µM (≈ 4.01 µg/mL)
MIC (Staphylococcus aureus [4]): 48 µM (≈ 16.1 µg/mL)
MIC (Enterococcus durans): 48 µM (≈ 16.1 µg/mL)
MIC (Enterococcus faecium [5]): > 96 µM
MIC (Staphylococcus aureus [6]): 48 µM (≈ 16.1 µg/mL)
MIC (Enterococcus faecium [7]): > 96 µM
MIC (Enterococcus faecalis [9]): 96 µM (≈ 32.1 µg/mL)
MIC [10]: 48 µM (≈ 16.1 µg/mL)
MIC (Streptococcus agalactiae): 24 µM (≈ 8.03 µg/mL)
MIC (Enterococcus faecium [11]): > 96 µM
MIC [12]: > 96 µM
MIC [13]: 24 µM (≈ 8.03 µg/mL)
MIC (Enterococcus faecalis [14]): 96 µM (≈ 32.1 µg/mL)
MIC (Listeria monocytogenes [15]): 96 µM (≈ 32.1 µg/mL)
MIC (Bacillus cereus [16]): 24 µM (≈ 8.03 µg/mL)
MIC (Staphylococcus aureus [17]): 48 µM (≈ 16.1 µg/mL)
MIC (Staphylococcus aureus [18]): 48 µM (≈ 16.1 µg/mL)
MIC (Corynebacterium striatum): 96 µM (≈ 32.1 µg/mL)
MIC (Bacillus cereus [19]): 24 µM (≈ 8.03 µg/mL)
MIC (Enterococcus gallinarum [20]): 96 µM (≈ 32.1 µg/mL)
MIC (Staphylococcus aureus [21]): 48 µM (≈ 16.1 µg/mL)
MIC (Enterococcus faecalis [23]): 96 µM (≈ 32.1 µg/mL)
MIC (Bacillus cereus [24]): 24 µM (≈ 8.03 µg/mL)
MIC (Listeria monocytogenes [25]): 96 µM (≈ 32.1 µg/mL)
MIC (Enterococcus avium): 96 µM (≈ 32.1 µg/mL)
MIC (Staphylococcus aureus [26]): 48 µM (≈ 16.1 µg/mL)
MIC [27]: 48 µM (≈ 16.1 µg/mL)
MIC [28]: 48 µM (≈ 16.1 µg/mL)
MIC (Enterococcus hirae): > 96 µM
MIC (Enterococcus gallinarum [29]): > 96 µM
MIC (Staphylococcus aureus [30]): 48 µM (≈ 16.1 µg/mL)
MIC (Listeria monocytogenes [31]): 96 µM (≈ 32.1 µg/mL)
MIC (Listeria monocytogenes [32]): 96 µM (≈ 32.1 µg/mL)
MIC (Enterococcus faecium [33]): > 96 µM
MIC (Listeria innocua): > 96 µM
MIC (Bacillus cereus [34]): 24 µM (≈ 8.03 µg/mL)
MIC [35]: 48 µM (≈ 16.1 µg/mL)
MIC (Staphylococcus aureus [36]): 48 µM (≈ 16.1 µg/mL)
MIC (Enterococcus faecium [38]): > 96 µM
MIC [39]: > 96 µM
MIC (Enterococcus gallinarum [40]): 96 µM (≈ 32.1 µg/mL)
MIC (Enterococcus faecium [41]): > 96 µM
SMILES: C=C1CC[C@H]2C(C)(C)CCC[C@]2(C)[C@H]1C[C@H](O)C1=CC(=O)OC1O (stereo not given in full)
inhibition of growth at 10 µM (MRC5 [1]): 67%
MIC [8]: 24 µM (≈ 8.03 µg/mL)
inhibition of growth at 1 µM (MRC5 [22]): 19%
inhibition of growth at 1 µM (HCT-116 [37]): 1%
inhibition of growth at 10 µM (HCT-116 [42]): 90%

Source: ChEMBL document CHEMBL3585281, “Antibacterial Labdane Diterpenoids from Vitex vestita” (2015)
